Source: paper PMC5059843 (Molecular pharmaceutics, 2016)
Several values for one entry are separate records, joined by “and”; a condition that tells them apart may be missing. Identical values can stand only once. Like-named read-outs stand apart in the source and are kept apart here.

Tests used:
[1] = target: T1, CYP3A4 (Homo sapiens, UniProt P08684); assay: Stopped-flow binding kinetics of ligand to purified CYP3A4; conditions: for k2: dissociation rate from KS=k2/k1
[2] = target: T1, CYP3A4; assay: Spectral MIC formation in CYP3A4 baculosomes, SVD and kinetic modeling; assay type: biochemical
[3] = target: T1, CYP3A4; assay type: biochemical
[4] = target: T1, CYP3A4; assay: In vitro TDI assay in pooled HLM; assay type: biochemical
[5] = tested on: rat CYP3A; assay type: biochemical
[6] = Rat plasma equilibrium dialysis; assay type: in vitro ADME; conditions: pH 7.4
Method in brief: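 Rat plasma spiked with test compound to a final 2 μM. Dialysed in a 96-well equilibrium dialyser, plasma on one side and blank phosphate buffer (pH 7.4) on the other. Incubated 20 h at 37 °C under 5% CO2. The unbound fraction was determined from the two sides.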

[7] = Rat pharmacokinetics of PPT alone; assay type: in vivo
[8] = 3A4 baculosomes, Figure 3 scheme
[9] = baculosomes, end of kinetic experiment (~30 min), 100 μM PPT

T1 sequence (P08684 whole entry): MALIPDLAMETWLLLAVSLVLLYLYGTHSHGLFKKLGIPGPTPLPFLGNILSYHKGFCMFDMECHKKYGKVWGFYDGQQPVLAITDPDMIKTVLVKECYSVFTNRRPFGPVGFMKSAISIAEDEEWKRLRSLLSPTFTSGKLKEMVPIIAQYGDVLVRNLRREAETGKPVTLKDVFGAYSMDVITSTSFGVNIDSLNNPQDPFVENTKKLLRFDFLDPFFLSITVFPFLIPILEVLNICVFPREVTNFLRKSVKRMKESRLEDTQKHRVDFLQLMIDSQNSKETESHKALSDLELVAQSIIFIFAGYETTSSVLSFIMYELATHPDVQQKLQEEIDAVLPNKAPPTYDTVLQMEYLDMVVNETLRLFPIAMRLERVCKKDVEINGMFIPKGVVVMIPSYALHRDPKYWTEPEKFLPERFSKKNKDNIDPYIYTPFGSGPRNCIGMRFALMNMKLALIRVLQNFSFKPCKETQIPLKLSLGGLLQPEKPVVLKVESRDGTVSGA

Structure (SMILES): COc1cc([C@@H]2c3cc4c(cc3[C@H](O)[C@H]3COC(=O)[C@H]23)OCO4)cc(OC)c1OC [PPT, Podophyllotoxin]
- k2 ([1]; used for 3A4 baculosomes model): 10600 min⁻¹
- k2 ([1]; used for HLM model): 10600 min⁻¹
- experimentally determined on-rate (k1) used in the TDI model ([1]; fixed in the TDI model fitting): 270 µM/s
- k1 ([1]; from binding kinetic experiment, used for HLM model): 1080 min⁻¹
- k3 (Fe3+:carbene formation) ([2]; 3A4 baculosomes, 100 μM PPT, Figure 3 scheme, footnote b: fixed value): 1.8 min⁻¹
- k4 (carbene release, enzyme regeneration) [2, 8]: 0.0780 ± 0.0186 min⁻¹
- k5 (reduction to Fe2+:carbene) [2, 8]: 0.0804 ± 0.0228 min⁻¹
- k6 (P420 formation from EI) [2, 8]: 0.1224 ± 0.0252 min⁻¹
- k7 (P420 degradation) [2, 8]: 0.0636 ± 0.0048 min⁻¹
- fraction of total P450 as free P450 [2, 9]: 15.0 ± 0.8%
- fraction of total P450 in the inactivated form (Fe2+:carbene) [2, 9]: 52.0 ± 5.8%
- enzyme regeneration through carbene release, baculosomes versus HLM ([2]; faster in baculosomes than in HLM): about 3 fold
- k4 (carbene release, enzyme regeneration) ([3]; HLM, Figure 3 scheme): 0.0195 ± 0.000 min⁻¹
- k6 (P420 formation from EI) ([3]; HLM, Figure 3 scheme): 0.0506 ± 0.0401 min⁻¹
- k7 (P420 degradation) ([3]; HLM, Figure 3 scheme): 0 min⁻¹
- k3 (Fe3+:carbene formation) ([3]; HLM, Figure 3 scheme, listed as carries footnote b: fixed value): 1.134 ± 0.156 min⁻¹
- fraction of cytochrome P450 in the Fe2+:carbene form ([3]; HLM, end of the experiments): 17.2 ± 2.2%
- fraction of cytochrome P450 in the P420 form ([3]; HLM, end of the experiments): 24.0 ± 2.1%
- fraction of cytochrome P450 in the free form ([3]; HLM, end of the experiments): 40.7 ± 7.3%
- net rate constant for Fe2+:carbene formation (enzyme inactivation) ([3]; spectral MIC formation experiments in HLM): 0.020 min⁻¹
- k3 ([4]; Q model): 95.3 ± 1.7 min⁻¹
- k5 ([4]; Q model): 2334 ± 977 µM⁻¹ min⁻¹
- k7 ([4]; Q model): 0.23 ± 0.07 min⁻¹
- k8 ([4]; Q model): 0.081 ± 0.012 min⁻¹
- k10 ([4]; Q model): 0.011 ± 0.001 min⁻¹
- α ([4]; Q model): 0.21 ± 0.08
- k5 ([4]; QI model): 3371 ± 1567 µM⁻¹ min⁻¹
- k8 ([4]; QI model): 0.15 ± 0.04 min⁻¹
- k9 ([4]; QI model): 0.011 ± 0.001 min⁻¹
- k10 ([4]; QI model): 0.017 ± 006 min⁻¹
- α ([4]; QI model): 0.16 ± 0.07
- k3 ([4]; QI model (ESI-QI scheme, Figure 5a)): 94.9 ± 1.6 min⁻¹
- k7 ([4]; QI model, Fe3+:carbene formation): 0.50 ± 0.23 min⁻¹
- k6/KI2 [5]: 3.66 ± 1.01 nM⁻¹ min⁻¹
- k7 [5]: 0.12 ± 0.02 min⁻¹ and 0.11 ± 0.02 min⁻¹
- fraction unbound at 20 h, 2 μM [6]: 0.044 ± 0.006
- mean Cmax,unbound ([7]; PPT alone, 2-compartmental model): 0.17 µM
- Cmax ([7]; male, Sprague-Dawley, plasma): 3.94 µM
- half-life ([7]; male, Sprague-Dawley, plasma): 37 min
